Measurements of several laboratories.
SLC6A3: Sodium-dependent dopamine transporter (SLC6A3, Homo sapiens, UniProt Q01959)
DRD3: D(3) dopamine receptor (DRD3, Homo sapiens, UniProt P35462)
CA12: Carbonic anhydrase 12 (CA12, Homo sapiens, UniProt O43570)

target	observed	mode	technique	notes	quantity	result	SMILES
SLC6A3	ligand displacement	–	radioligand	–	Ki	1.9 µM	CCOC(=O)[C@@]12C[C@@H]1[C@@H](n1ccc3c(NCCCCCc4ccccc4)nc(C#Cc4ccccc4)nc31)[C@H](O)[C@@H]2O
DRD3	β-arrestin recruitment	antagonist	–	–	IC50	35 µM	Cc1ccc(NS(=O)(=O)c2c(C)[nH]c(C)c2C(=O)N2CCC2)cc1Cl
SLC6A3	ligand displacement	–	radioligand	–	Ki	3.1 µM	CCOC(=O)[C@@]12C[C@@H]1[C@@H](n1cnc3c(NCCCCCc4ccccc4)nc(C#Cc4ccc(Cl)s4)nc31)[C@H](O)[C@@H]2O
CA12	enzyme activity	inhibitor	stopped-flow	–	Ki	1.65 µM	COc1ccc(OC(=O)c2ccc(=O)oc2)cc1
DRD3	G protein activation	antagonist	BRET	–	IC50	4.6 µM	Cc1[nH]c(C)c(S(=O)(=O)Nc2ccc(C(F)(F)F)c(Cl)c2)c1C(=O)N(C)CC(F)(F)F
Glutamate NMDA receptor; GRIN1/GRIN2B (GRIN1/GRIN2B, Homo sapiens, UniProt Q05586+Q13224)	ion current	agonist	two-electrode voltage clamp	oocytes	EC50	0.32 µM	NCC(=O)O
DRD3	G protein activation	antagonist	BRET	–	IC50	4 µM	Cc1[nH]c(C)c(S(=O)(=O)Nc2ccc(C(F)(F)F)c(Cl)c2)c1C(=O)NCC(F)(F)F
Taste receptor type 2 member 16 (TAS2R16, Homo sapiens, UniProt Q9NYV7, N96T)	inositol phosphate	agonist	TR-FRET	–	EC50	5520 µM	OCc1ccccc1O[C@@H]1O[C@H](CO)[C@@H](O)[C@H](O)[C@H]1O
CA12	enzyme activity	inhibitor	stopped-flow	–	Ki	55.8 µM	O=C(OCc1cn(-c2ccccc2)nn1)c1ccc(=O)oc1
DRD3	G protein activation	antagonist	BRET	–	IC50	0.58 µM	Cc1[nH]c(C)c(S(=O)(=O)Nc2ccc(C(F)(F)F)c(Cl)c2)c1C(=O)N1C[C@@H](F)[C@H](F)C1 (relative stereo)
SLC6A3	ligand displacement	–	radioligand	–	Ki	1.5 µM	N#C[C@@]12C[C@@H]1[C@@H](n1cnc3c(Nc4ccccc4)nc(C#Cc4ccc(Cl)s4)nc31)[C@H](O)[C@@H]2O
DRD3	G protein activation	antagonist	BRET	–	IC50	23 µM	Cc1[nH]c(C)c(S(=O)(=O)Nc2ccc(S(C)(=O)=O)c(Cl)c2)c1C(=O)N1CCC(F)(F)C1
CA12	enzyme activity	inhibitor	stopped-flow	–	Ki	62 µM	O=C(NCc1cn(-c2ccccc2)nn1)c1ccc(=O)oc1
DRD3	G protein activation	antagonist	BRET	–	IC50	19 µM	Cc1[nH]c(C)c(S(=O)(=O)Nc2ccc(C(F)(F)F)c(Cl)c2)c1C(=O)O
SLC6A3	ligand displacement	–	radioligand	–	Ki	1.4 µM	CCOC(=O)[C@@]12C[C@@H]1[C@@H](n1cnc3c(Nc4ccccc4)nc(C#Cc4ccc(Cl)s4)nc31)[C@H](O)[C@@H]2O
CA12	enzyme activity	inhibitor	stopped-flow	–	Ki	0.91 µM	O=C(Oc1ccc(Br)cc1)c1ccc(=O)oc1
SLC6A3	ligand displacement	–	radioligand	–	EC50	0.2 µM	N#CC[C@@]12C[C@@H]1[C@@H](n1cnc3c(NC4CC4)nc(C#Cc4ccc(Cl)s4)nc31)[C@H](O)[C@@H]2O
CA12	enzyme activity	inhibitor	stopped-flow	–	Ki	0.0591 µM	Cc1c(Cl)c(=O)oc2cc(OCCCCSC#N)ccc12
CA12	enzyme activity	inhibitor	stopped-flow	–	Ki	65.7 µM	O=C(Oc1ccccc1)c1ccc(=O)oc1
SLC6A3	ligand displacement	–	radioligand	–	EC50	> 10 µM	CNc1nc(I)nc2c1ncn2[C@H]1[C@H](O)[C@H](O)[C@]2(CC#N)C[C@H]12
CA12	enzyme activity	inhibitor	stopped-flow	–	Ki	3.12 µM	O=C(OC1CCCCC1)c1ccc(=O)oc1
SLC6A3	ligand displacement	–	radioligand	–	Ki	1.6 µM	CNC(=O)[C@@]12C[C@@H]1[C@@H](n1cnc3c(Nc4ccccc4)nc(C#Cc4ccc(Cl)s4)nc31)[C@H](O)[C@@H]2O
DRD3	G protein activation	antagonist	BRET	–	IC50	14.8 µM	Cc1[nH]c(C)c(S(=O)(=O)Nc2cc(Cl)cc(Cl)c2Cl)c1C(=O)N1CCC(F)(F)C1
CA12	enzyme activity	inhibitor	stopped-flow	–	Ki	58.7 µM	COc1ccc(-n2cc(CNC(=O)c3ccc(=O)oc3)nn2)cc1
SLC6A3	ligand displacement	–	radioligand	–	EC50	3 µM	OC[C@@]12C[C@@H]1[C@@H](n1cnc3c(Nc4ccccc4)nc(I)nc31)[C@H](O)[C@@H]2O
CA12	enzyme activity	inhibitor	stopped-flow	–	Ki	92.6 µM	CCOC(=O)c1ccc(=O)oc1
DRD3	G protein activation	antagonist	BRET	–	IC50	1 µM	Cc1[nH]c(C)c(S(=O)(=O)Nc2ccc(C(F)(F)F)c(Cl)c2)c1C(=O)N1CC[C@@H](F)C1
